Laboratory results taken from ChEMBL document CHEMBL5724801, “EUbOPEN Chemogenomics Library - Multiplex” (2024).
Values joined by “and” are separate entries in the source; they are usually repeats but may differ in a detail not shown here. Equal values may be shown once.

Key:
Format in all cases: toxicity, cell-based
HEK-293T = assay: Multiplex assay against HEK293T; details: human, 10 µM, compound concentration 10 uM
In short: (§1)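 On a CQ1 microscope at 37°C and 5% CO2, live cells were imaged after compound addition. They had been stained at seeding with Hoechst33342, BioTracker Green Microtubule Cytoskeleton Dye, MitoTracker Red and Annexin V Alexa Fluor 680. CellPathfinder machine-learning gating assigned cells to Hoechst high-intensity objects or normal cells, normal cells to healthy, pyknosed or fragmented nuclei, and pyknosed cells to mitotic or apoptotic. Tubulin, mitochondrial-mass and membrane-permeability phenotypes are per cents of healthy-nucleus cells.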

U2OS = assay: Multiplex assay against U2OS; details: human, 10 µM, compound concentration 10 uM; in short: as §1
Fibroblast = assay: Multiplex assay against human fibroblast; details: 10 µM, compound concentration 10 uM; in short: as §1

**Q.** Which “Population Apoptotic (%)” value (HEK-293T; 12 h) does the source give for `CCC(=O)N1CCN(c2ccc(-n3c(=O)ccc4cnc5ccc(-c6cnc7ccccc7c6)cc5c43)cc2C(F)(F)F)CC1` [TORIN1] here?
**A.** 71% and 51%

**Q.** What about the “Population Healthy Nuclei (%)” value (HEK-293T; 12 h) of the same molecule?
**A.** 76%

**Q.** What about the “Population Hoechst High Intensity Objects (%)” value (HEK-293T; 12 h) of the same molecule?
**A.** 7%

**Q.** What about the “Population Membrane Permeable-Phenotype (%)” value (HEK-293T; 12 h) of the same molecule?
**A.** 0%

**Q.** What about the “Population Mitochondria Different-Phenotype (%)” value (HEK-293T; 12 h) of the same molecule?
**A.** 78% and 87%

**Q.** What about the “Population Mitotic Cells (%)” value (HEK-293T; 12 h) of the same molecule?
**A.** 48%

**Q.** And the “Population Normal (%)” value (HEK-293T; 12 h)?
**A.** 88% and 92%

**Q.** And the “Population Tubulin-Different-Phenotype (%)” value (HEK-293T; 12 h)?
**A.** 37%

**Q.** What about the “Total Cell Count” value (HEK-293T; 12 h) of the same molecule?
**A.** 373 and 266

**Q.** What about the “Population Apoptotic (%)” value (HEK-293T; 24 h) of the same molecule?
**A.** 44%

**Q.** What about the “Population Healthy Nuclei (%)” value (HEK-293T; 24 h) of the same molecule?
**A.** 75%

**Q.** And the “Population Membrane Permeable-Phenotype (%)” value (HEK-293T; 24 h)?
**A.** 0%

**Q.** And the “Population Mitochondria Different-Phenotype (%)” value (HEK-293T; 24 h)?
**A.** 75% and 82%

**Q.** What about the “Population Mitotic Cells (%)” value (HEK-293T; 24 h) of the same molecule?
**A.** 46% and 55%

**Q.** And the “Population Normal (%)” value (HEK-293T; 24 h)?
**A.** 86% and 77%

**Q.** And the “Population Tubulin-Different-Phenotype (%)” value (HEK-293T; 24 h)?
**A.** 43% and 33%

**Q.** And the “Total Cell Count” value (HEK-293T; 24 h)?
**A.** 337 and 225

**Q.** What about the “Population Apoptotic (%)” value (HEK-293T; 48 h) of the same molecule?
**A.** 56% and 68%

**Q.** And the “Population Healthy Nuclei (%)” value (HEK-293T; 48 h)?
**A.** 70% and 56%

**Q.** What about the “Population Membrane Permeable-Phenotype (%)” value (HEK-293T; 48 h) of the same molecule?
**A.** 0%

**Q.** And the “Population Mitochondria Different-Phenotype (%)” value (HEK-293T; 48 h)?
**A.** 77% and 80%

**Q.** What about the “Population Mitotic Cells (%)” value (HEK-293T; 48 h) of the same molecule?
**A.** 43%

**Q.** What about the “Population Normal (%)” value (HEK-293T; 48 h) of the same molecule?
**A.** 73% and 38%

**Q.** What about the “Population Tubulin-Different-Phenotype (%)” value (HEK-293T; 48 h) of the same molecule?
**A.** 47% and 37%

**Q.** What about the “Total Cell Count” value (HEK-293T; 48 h) of the same molecule?
**A.** 292 and 235

**Q.** And the “Population Apoptotic (%)” value (U2OS; 12 h)?
**A.** 68% and 76%

**Q.** And the “Population Healthy Nuclei (%)” value (U2OS; 12 h)?
**A.** 55% and 71%

**Q.** And the “Population Hoechst High Intensity Objects (%)” value (U2OS; 12 h)?
**A.** 1% and 3%

**Q.** What about the “Population Mitochondria Different-Phenotype (%)” value (U2OS; 12 h) of the same molecule?
**A.** 7%

**Q.** And the “Population Normal (%)” value (U2OS; 12 h)?
**A.** 98% and 96%

**Q.** And the “Population Tubulin-Different-Phenotype (%)” value (U2OS; 12 h)?
**A.** 5% and 9%

**Q.** And the “Total Cell Count” value (U2OS; 12 h)?
**A.** 288 and 109

**Q.** What about the “Population Apoptotic (%)” value (U2OS; 24 h) of the same molecule?
**A.** 77% and 73%

**Q.** And the “Population Healthy Nuclei (%)” value (U2OS; 24 h)?
**A.** 54% and 72%

**Q.** What about the “Population Hoechst High Intensity Objects (%)” value (U2OS; 24 h) of the same molecule?
**A.** 1% and 2%

**Q.** What about the “Population Mitochondria Different-Phenotype (%)” value (U2OS; 24 h) of the same molecule?
**A.** 9%

**Q.** What about the “Population Normal (%)” value (U2OS; 24 h) of the same molecule?
**A.** 98% and 97%

**Q.** And the “Population Tubulin-Different-Phenotype (%)” value (U2OS; 24 h)?
**A.** 5% and 3%

**Q.** What about the “Total Cell Count” value (U2OS; 24 h) of the same molecule?
**A.** 287 and 115

**Q.** And the “Population Apoptotic (%)” value (U2OS; 48 h)?
**A.** 78% and 82%

**Q.** What about the “Population Healthy Nuclei (%)” value (U2OS; 48 h) of the same molecule?
**A.** 44%

**Q.** And the “Population Hoechst High Intensity Objects (%)” value (U2OS; 48 h)?
**A.** 7% and 2%

**Q.** What about the “Population Normal (%)” value (U2OS; 48 h) of the same molecule?
**A.** 93% and 97%

**Q.** And the “Population Tubulin-Different-Phenotype (%)” value (U2OS; 48 h)?
**A.** 8% and 5%

**Q.** And the “Total Cell Count” value (U2OS; 48 h)?
**A.** 300 and 147

**Q.** And the “Population Healthy Nuclei (%)” value (Fibroblast; 12 h)?
**A.** 60% and 44%

**Q.** And the “Population Membrane Permeable-Phenotype (%)” value (Fibroblast; 12 h)?
**A.** 1%

**Q.** And the “Population Mitochondria Different-Phenotype (%)” value (Fibroblast; 12 h)?
**A.** 5% and 0%

**Q.** And the “Population Mitotic Cells (%)” value (Fibroblast; 12 h)?
**A.** 72% and 65%

**Q.** What about the “Population Normal (%)” value (Fibroblast; 12 h) of the same molecule?
**A.** 94% and 90%

**Q.** And the “Population Tubulin-Different-Phenotype (%)” value (Fibroblast; 12 h)?
**A.** 62% and 64%

**Q.** And the “Total Cell Count” value (Fibroblast; 12 h)?
**A.** 155 and 131

**Q.** What about the “Population Healthy Nuclei (%)” value (Fibroblast; 24 h) of the same molecule?
**A.** 57%

**Q.** And the “Population Membrane Permeable-Phenotype (%)” value (Fibroblast; 24 h)?
**A.** 0%

**Q.** And the “Population Mitochondria Different-Phenotype (%)” value (Fibroblast; 24 h)?
**A.** 10% and 5%

**Q.** And the “Population Mitotic Cells (%)” value (Fibroblast; 24 h)?
**A.** 66% and 56%

**Q.** What about the “Population Normal (%)” value (Fibroblast; 24 h) of the same molecule?
**A.** 96% and 93%

**Q.** What about the “Population Tubulin-Different-Phenotype (%)” value (Fibroblast; 24 h) of the same molecule?
**A.** 62% and 59%

**Q.** What about the “Total Cell Count” value (Fibroblast; 24 h) of the same molecule?
**A.** 137 and 128

**Q.** And the “Population Apoptotic (%)” value (Fibroblast; 48 h)?
**A.** 80%

**Q.** What about the “Population Healthy Nuclei (%)” value (Fibroblast; 48 h) of the same molecule?
**A.** 72% and 62%

**Q.** And the “Population Membrane Permeable-Phenotype (%)” value (Fibroblast; 48 h)?
**A.** 0% and 8%

**Q.** And the “Population Mitotic Cells (%)” value (Fibroblast; 48 h)?
**A.** 20% and 46%

**Q.** And the “Population Normal (%)” value (Fibroblast; 48 h)?
**A.** 96% and 95%

**Q.** What about the “Population Pyknosed Nuclei (%)” value (Fibroblast; 48 h) of the same molecule?
**A.** 10%

**Q.** What about the “Population Tubulin-Different-Phenotype (%)” value (Fibroblast; 48 h) of the same molecule?
**A.** 67% and 61%

**Q.** And the “Total Cell Count” value (Fibroblast; 48 h)?
**A.** 127 and 136
